High-throughput results deposited in PubChem by The Scripps Research Institute Molecular Screening Center.
Shown are actives, neighbours in structure and some others; about 2.6% of the full set was active somewhere.
PRMT1 inh – PRMT1 methyltransferase inhibitors, primary screen, biochemical, fluorescence polarization; actives 1.3% (n = 370,000); inhibition, % at 2.79 µM; recombinant PRMT1, activity-based probe fluorescence polarization;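 active = inhibition above about 21% made by adding two undisclosed values, limit read from the data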
SIAE primary – human SIAE inhibitors, primary screen, biochemical, fluorescence polarization, FP-Rh probe, 1536-well HTS; Sialate O-acetylesterase (Homo sapiens), Q9HAT2; SIAE FP-Rh probe binding; inhibition, % at 9.66 µM; actives 0.69% (n = 370,000); AID 1053197, 2014;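 active = inhibition above a cutoff: mean of compounds within the control limits plus 3 SD of those, cut at about 17% in these data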;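 note: 0% = plate median of compound wells and 100% = probe without SIAE protein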
HTRA1 inhibitor – HTRA1 serine protease inhibitors, primary screen, biochemical, fluorescence polarization, HTS. Q92743. recombinant HTRA1, FP-rhodamine activity-based probe. inhibition, % at 5.96 µM. actives 0.5% (n = 340,000). AID 504803, 2011; in the data active = inhibition above about 36%;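 note: 0% = enzyme with DMSO and 100% = wells lacking enzyme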
TCR CD3 inh – inhibitors of human TCR-CD3 interaction, primary screen, biochemical, fluorescence, TAMRA-labeled TCR probe; T-cell receptor (TCR); inhibition, % at 9.4 µM; actives 0.37% (n = 360,000); AID 651800, 2012; in the data active = inhibition above about 19%;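 note: recombinant mutant TCR 2C K166C tagged with TAMRA read by polarization; 0% = receptor in buffer alone and 100% = receptor with positive control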
ABHD4 inh – ABHD4 inhibitors, primary screen, biochemical, fluorescence polarization, mouse; actives 0.54% (n = 370,000); inhibition, % at 8.92 µM; (Lyso)-N-acylphosphatidylethanolamine lipase (Mus musculus), Q8VD66; purified mABHD4, FP-Rh probe fluorescence polarization;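 active = inhibition exceeding the mean over every tested compound plus 3 SD, cut at about 30% in these data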;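 note: 0% = plate median of compound wells and 100% = S159A mutant with DMSO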
Target sequence (Q8VD66 whole entry, looked up): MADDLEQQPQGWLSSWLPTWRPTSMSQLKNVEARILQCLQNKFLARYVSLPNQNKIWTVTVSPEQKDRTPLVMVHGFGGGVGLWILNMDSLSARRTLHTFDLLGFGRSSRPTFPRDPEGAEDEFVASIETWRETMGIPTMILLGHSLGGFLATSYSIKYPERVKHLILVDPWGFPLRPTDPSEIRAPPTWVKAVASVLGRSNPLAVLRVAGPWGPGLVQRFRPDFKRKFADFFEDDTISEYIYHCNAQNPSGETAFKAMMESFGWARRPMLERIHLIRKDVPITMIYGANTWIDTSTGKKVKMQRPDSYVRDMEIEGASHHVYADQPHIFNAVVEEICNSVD
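Material: mouse ABHD4 enzyme, wild type; Benchmarks: S159A mutant high control, sample median low control; Buffer or medium: HEPES pH 7.0, NaCl, Pluronic buffer; Signal: fluorescence polarization; Read-out: percent inhibition of probe binding, normalized to plate controls; Timing: pre-incubation 45 min, probe exposure 60 min, at 25 °C; Dosing: 8.92 µM, single dose.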
PRMT1 inh conf – PRMT1 methyltransferase inhibitors, confirmation, biochemical, fluorescence polarization, triplicate | shares compounds with PRMT1 inh | recombinant His-PRMT1, activity-based probe fluorescence polarization | inhibition, % at 2.79 µM | actives 42% (n = 3,300);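 active = mean inhibition across replicates above the hit cutoff derived for the earlier primary screen, cut at about 22% in these data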
* = called active by the depositor; nt = no result shown.

SMILES	PRMT1 inh	SIAE primary	HTRA1 inhibitor	TCR CD3 inh	ABHD4 inh	PRMT1 inh conf
CCOC(=O)c1c(N)sc(N)c1C(=O)OCC	31*	7	6	-5	-1	56*
Cc1cc(C)c(C)c(S(=O)(=O)NCCN2CCOCC2)c1C	5	-14	-3	-16	-11	nt
COC(=O)C1=C(C)N(C)C(=NCc2cc(OC)c(OC)c(OC)c2)NC1c1cccc(F)c1 (stereo unspecified)	-4	8	nt	2	2	nt
O=C(COc1cccc(Br)c1)N/N=C/c1ccc2c(c1)OCCO2	3	7	-14	0	-3	nt
O=C(O)CC1SC(=O)N(CC(=O)c2ccccc2)C1=O (stereo unspecified)	3	-5	4	-2	0	nt
O=C1CC(Sc2ccc(Cl)cc2)C(=O)N1c1ccc2c(c1)OCCO2 (stereo unspecified)	55*	-53	-9	-1	-4	45*
CCc1nn2c(=O)cc(CSCC(=O)Nc3ccccc3Cl)nc2s1	nt	nt	-1	nt	nt	nt
CCOC(=O)C1(Cc2ccccc2)CCN(Cc2cccc(C#N)c2)CC1	2	3	nt	nt	7	nt
Cn1ccnc1Sc1cc(NCCCO)c([N+](=O)[O-])c2nonc12	42*	2	0	1	6	26*
Cc1ccccc1-n1c(SCc2c(C)noc2C)nnc1-c1cccnc1	28*	1	-1	5	0	13
Cc1ccc(NC(=O)/C=C\C(=O)NCC(=O)O)cc1C	40*	5	-1	-4	-5	3
COc1ccc(-n2c(Cc3cccn3C)nnc2SCC(=O)N2CCC(C)CC2)cc1	-3	6	4	2	4	nt
COc1ccccc1NS(=O)(=O)c1cc(NC(=O)C2CCC2)ccc1N1CCCCC1	36*	-15	-10	-5	-12	4
NC(=S)N/N=C/c1ccccc1O	3	4	-3	-2	2	nt
Cn1c(SCc2nnc(-c3ccccc3Br)o2)nc2sc3c(c2c1=O)CCC3	29*	-10	-40	0	-3	10
CN1c2ccccc2N(C)C1(C)c1ccccc1	7	11	21	18	8	nt
O=C(N/N=C/c1cn(-c2ccccc2)nc1-c1cc2ccccc2o1)c1ccccc1Br	3	1	-42	-1	-17	nt
O=C(CSc1ccc(-c2ccco2)nn1)NCc1ccc(F)cc1	9	2	3	6	-14	nt
c1ccc(CSC2=NNC(c3ccccn3)S2)cc1 (stereo unspecified)	-12	7	18	-6	18	nt
COc1cccc(/C=N/N2CCN(c3ccc(Cl)cc3)CC2)c1OC	-5	9	0	1	1	nt
O=C(N[C@H](Cc1ccccc1)C(=O)NCCN1CCOCC1)[C@H]1O[C@@H](n2ccc(=O)[nH]c2=O)[C@H](O)[C@@H]1O	-2	-5	nt	7	1	nt
Cc1ccc(O)c(NC(=O)C2=CC(c3ccco3)=NS(=O)(=O)N2C)c1	97*	4	-4	4	6	-1
O=C(O)c1ccc(-c2ccco2)n1Cc1ccccc1	29*	-4	2	-4	2	6
O=[N+]([O-])c1cnc2ccccc2c1Sc1ccccc1	73*	7	nt	nt	2	71*
O=C(CCCC(=O)N(c1ccc(F)cc1)C(C(=O)NC1CCCC1)c1ccc(O)cc1)Nc1ccccn1 (stereo unspecified)	7	3	-10	-3	-4	nt
SMILES	PRMT1 inh	SIAE primary	HTRA1 inhibitor	TCR CD3 inh	ABHD4 inh	PRMT1 inh conf
COc1ccc(N2C(=O)CC(N3CCC(O)(c4ccc(Br)cc4)CC3)C2=O)cc1 (stereo unspecified)	50*	3	3	0	1	2
O=C(CSc1nc(O)c(Cc2ccccc2)c(=O)[nH]1)c1ccccc1	47*	-3	8	4	7	34*
Cc1sc2ncnc(Sc3ccccc3C(=O)Nc3ccc(Br)cc3)c2c1C	35*	-12	-50	-1	-4	23*
CCOc1ccc(/C=N/NC(=S)NC2CC3C=CC2C3)cc1 (stereo unspecified)	2	3	nt	1	-5	nt
Cc1cccc(C(=O)NCCC(=O)Nc2ccc(C#N)cc2)c1	-3	11	-1	1	-9	nt
CN(C)c1ccc(CCc2ccc(N)cc2)cc1	-2	14	4	1	4	nt
Cc1c(/C=N/NC(N)=O)c2ccccn2c1C(=O)c1ccc(F)cc1	-3	13	-5	-5	-4	nt
CCC1=NN2C(=N)/C(=C\c3ccc(SCc4ccco4)o3)C(=O)N=C2S1	39*	-55	-95	-31	-105	15
Cc1cccc(S(=O)(=O)C(C#N)c2nc3ccccc3nc2N2CCCC2)c1 (stereo unspecified)	25*	-12	21	-2	8	5
CC(=O)Oc1ccc(N2C(=O)C3C4C=CC(O4)C3C2=O)cc1 (stereo unspecified)	95*	2	5	-13	11	27*
COC(=O)c1ccccc1NC(=O)N1CSC[C@H]1C(=O)OC	30*	-3	0	12	5	48*
CC(C)n1cc(/C=N/Nc2ccc(C(=O)O)cc2)c2ccccc21	26*	9	10	-4	17	4
O=C(COC(=O)c1cc(Br)ccc1O)Nc1cc(S(=O)(=O)N2CCCC2)ccc1Cl	45*	-27	-24	-8	-22	22*
c1ccc(-c2csc(NNC3=NCCCCC3)n2)cc1	67*	5	-5	0	19	17
CCN(CC)c1ccc(/C=C(\C#N)c2ccccn2)cc1	nt	nt	11	nt	nt	nt
CCOc1ccccc1NC(=O)CSc1ccc(-c2ccco2)nn1	25*	6	-3	4	10	48*
CCOc1ccc(S(=O)(=O)NC2CCCC2)cc1	-2	-14	6	12	4	nt
Cc1ccc(S(=O)(=O)NNc2nc3ccccc3nc2C(F)(F)F)cc1	81*	0	1	0	5	18
Nc1c(C(=O)Nc2ccc(F)cc2)sc2nc(-c3ccco3)ccc12	44*	15	0	8	13	30*
Cc1cc(/C=C(\C#N)c2nc3ccccc3[nH]2)c(C)n1C	28*	4	-4	-9	-6	19
CCNC(=O)N(C)[C@H]1C[C@H]2c3[nH]c4ccccc4c3CCN2C[C@H]1[C@H](C)O	5	3	nt	1	4	nt
